Consider 16 molecules from ChEMBL document CHEMBL6083235, “Synthesis, evaluation and mechanistic insights of novel IMPDH inhibitors targeting ESKAPEE bacteria” (Eur J Med Chem, 2024).

For series [1], the target named is T1, Inosine-5'-monophosphate dehydrogenase (Pseudomonas aeruginosa (strain ATCC 15692 / DSM 22644 / CIP 104116 / JCM14847 / LMG 12228 / 1C / PRS 101 / PAO1)) (UniProt Q9HXM5).
T1 sequence (whole entry): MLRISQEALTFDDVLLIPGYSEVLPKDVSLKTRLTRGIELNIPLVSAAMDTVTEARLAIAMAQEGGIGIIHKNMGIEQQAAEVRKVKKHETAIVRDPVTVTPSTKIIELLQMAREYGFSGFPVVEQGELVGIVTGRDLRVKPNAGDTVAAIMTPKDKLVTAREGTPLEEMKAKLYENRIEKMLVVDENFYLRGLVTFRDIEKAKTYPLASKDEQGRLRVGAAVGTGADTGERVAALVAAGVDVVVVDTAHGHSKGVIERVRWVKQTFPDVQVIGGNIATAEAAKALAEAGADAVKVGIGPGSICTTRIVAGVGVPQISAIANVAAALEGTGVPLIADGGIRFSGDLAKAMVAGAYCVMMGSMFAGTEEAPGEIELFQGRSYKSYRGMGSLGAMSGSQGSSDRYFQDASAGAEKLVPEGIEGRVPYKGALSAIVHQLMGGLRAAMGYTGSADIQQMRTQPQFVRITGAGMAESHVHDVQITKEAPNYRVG
Description: Inhibition of Pseudomonas aeruginosa IMPDH extracted form Escherichia coli BL21 (DE3)pDIA17 assessed as formation of NADH at 50 uM relative to control. In a few lines:
(§1)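 His-tagged wild-type IMPDH (E. coli, P. aeruginosa or S. aureus) made in E. coli BL21(DE3)/pDIA17, purified by metal-affinity then gel filtration. NADH formation followed at 340 nm, 30 °C, with 0.2 mM IMP, 0.4 mM NAD⁺, 0.2 mM MgATP, 2 mM MgCl₂. Buffers: pa Tris-HCl 50 mM pH 8; ec Tris-HCl 50 mM pH 8, KCl 50 mM; sa Na₂CO₃ 50 mM pH 9.2, KCl 20 mM. Compound at 50 μM; % inhibition vs compound-free activity.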

Series [2] deals with T2, Inosine-5'-monophosphate dehydrogenase (Pseudomonas aeruginosa (strain ATCC 15692 / DSM 22644 / CIP 104116 / JCM14847 / LMG 12228 / 1C / PRS 101 / PAO1), UniProt Q9HXM5).
T2 sequence (Q9HXM5 whole entry): T1 sequence (whole entry)
Nature of the series: Inhibition of Pseudomonas aeruginosa IMPDH extracted form Escherichia coli BL21 (DE3)pDIA17 assessed as formation of NADH. Conditions: read-out: I50.

Series [3] relates to Staphylococcus aureus. Nature of the series: Antibacterial activity against methicillin-resistant Staphylococcus aureus ATCC 43300 assessed as growth inhibition at 32 ug/ml relative to control. The class given is functional.
The nature of series [4]: Inhibition of Pseudomonas aeruginosa IMPDH delta Bateman domain extracted form Escherichia coli BL21 (DE3)pDIA17 assessed as formation of NADH. The following applies: read-out: I50. In a few lines: (§2)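 Bateman-domain-deleted IMPDH (E. coli or P. aeruginosa) from E. coli BL21(DE3)/pDIA17; NADH at 340 nm, 30 °C, 0.2 mM IMP, 0.4 mM NAD⁺, 0.2 mM MgATP, 2 mM MgCl₂; buffers as per variant (ec Tris-HCl pH 9/KCl 100 mM; pa Tris-HCl pH 8/KCl 100 mM). I50 by dose-response logistic fit, at least three experiments.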

Series [5] has as its system Mycobacterium tuberculosis. Description: Inhibition of Mycobacterium tuberculosis TMP kinase using 0.05 dTMP and 0.5 mM MgATP by measuring NADH consumption at 20 uM by coupled spectrophotometric assay. In outline: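 Recombinant M. tuberculosis TMP kinase; activity at 30 °C by NADH consumption at 340 nm in a pyruvate kinase/lactate dehydrogenase/nucleoside diphosphate kinase coupled assay (2 units each). Medium: 50 mM Tris-HCl pH 7.4, 50 mM KCl, 2 mM MgCl2, 0.2 mM NADH, 1 mM phosphoenolpyruvate. ATP held at 0.5 mM and dTMP at 0.05 mM; compound at 20 μM.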

The target in series [6] is T3, Inosine-5'-monophosphate dehydrogenase (Escherichia coli K-12) (UniProt P0ADG7).
T3 sequence (whole entry): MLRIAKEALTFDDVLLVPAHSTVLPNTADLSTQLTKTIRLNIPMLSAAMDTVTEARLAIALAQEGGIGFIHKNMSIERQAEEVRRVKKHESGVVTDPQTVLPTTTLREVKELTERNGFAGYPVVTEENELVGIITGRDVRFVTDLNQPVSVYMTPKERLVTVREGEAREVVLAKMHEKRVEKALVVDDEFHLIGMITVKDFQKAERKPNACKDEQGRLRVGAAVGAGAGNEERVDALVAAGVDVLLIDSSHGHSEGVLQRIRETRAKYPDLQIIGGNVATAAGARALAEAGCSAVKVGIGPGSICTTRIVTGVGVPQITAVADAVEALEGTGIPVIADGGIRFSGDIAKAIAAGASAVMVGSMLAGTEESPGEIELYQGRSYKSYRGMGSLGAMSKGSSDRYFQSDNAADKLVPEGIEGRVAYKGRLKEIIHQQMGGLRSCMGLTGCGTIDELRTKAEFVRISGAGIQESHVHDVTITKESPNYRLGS
Description: Inhibition of Escherichia coli IMPDH extracted form Escherichia coli BL21 (DE3)pDIA17 assessed as formation of NADH at 50 uM relative to control. In outline: as §1

Series [7] has as its target Inosine-5'-monophosphate dehydrogenase 2 (Homo sapiens) (UniProt P12268). Description: Inhibition of human IMPDH2 extracted form Escherichia coli BL21 (DE3)pDIA17 assessed as formation of NADH at 50 uM.
For series [8], the system named is Caco-2. Description: Cytotoxicity against human Caco-2 cells assessed as cell viability at 1 uM measured after 72 hrs by Alamar blue assay. Conditions: caco-2, 72 h. In kind it is toxicity, cell-based. In a few lines: (§3)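 Confluent Caco-2 monolayers (seeded 1.10⁵ cells/cm², 48 h growth; DMEM 25 mM glucose, 10 % FBS, NEAA, 37 °C, 5 % CO₂) exposed 72 h; vehicle 0.1 % DMSO, 0.2 % Triton X-100 as cytotoxic control. Rinsed with PBS, 5 % Alamar Blue in FBS-free medium 30 min at 37 °C; resorufin fluorescence (ex 530/em 570 nm) relative to DMSO. Mean ± SEM, three independent experiments.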

Series [9] in a line: Metabolic stability in mouse liver microsomes assessed as recovery in absence of NADPH measured after 120 mins. In kind it is ADME, Microsome. The following applies: read-out: Drug recovery.
Series [10] has as its system Escherichia coli. Nature of the series: Inhibition of Escherichia coli IMPDH delta Bateman domain extracted form Escherichia coli BL21 (DE3)pDIA17 assessed as formation of NADH at 50 uM relative to control. In outline: (§4)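 Bateman-domain-deleted IMPDH (E. coli or P. aeruginosa), His-tagged, made in E. coli BL21(DE3)/pDIA17. NADH formation at 340 nm, 30 °C, 0.2 mM IMP, 0.4 mM NAD⁺, 0.2 mM MgATP, 2 mM MgCl₂. Buffer: ec Tris-HCl 50 mM pH 9, KCl 100 mM; pa Tris-HCl 50 mM pH 8, KCl 100 mM. Compound 50 μM; % inhibition relative to uninhibited enzyme.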

Series [11] is described as follows: Metabolic stability in mouse liver microsomes assessed as recovery in presence of NADPH measured after 120 mins. In kind it is ADME, Microsome. The following applies: read-out: Drug recovery.
The target of series [12] is T1, Inosine-5'-monophosphate dehydrogenase (Pseudomonas aeruginosa (strain ATCC 15692 / DSM 22644 / CIP 104116 / JCM14847 / LMG 12228 / 1C / PRS 101 / PAO1)). Nature of the series: Non-competitive inhibition of Pseudomonas aeruginosa IMPDH by Lineweaver-Burk plot analysis. In a few lines: (§5)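 Steady-state kinetics of P. aeruginosa ΔBateman IMPDH: initial rates (NADH at 340 nm, 30 °C, Tris-HCl 50 mM pH 8, KCl 100 mM) measured across variable IMP at saturating 2 mM NAD⁺, without or with several inhibitor concentrations; data from at least three experiments fitted to Michaelis–Menten and shown as Lineweaver-Burk plots.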

For series [13], the system named is Staphylococcus aureus. Nature of the series: Inhibition of Staphylococcus aureus IMPDH extracted form Escherichia coli BL21 (DE3)pDIA17 assessed as formation of NADH at 50 uM relative to control. In outline:
as §1

For series [14], the system named is Caco-2. Nature of the series: Cytotoxicity against human Caco-2 cells assessed as cell viability at 10 uM measured after 72 hrs by Alamar blue assay. The class given is toxicity, cell-based. The following applies: caco-2, 72 h. In outline: as §3
Series [15] has as its system Pseudomonas aeruginosa. Nature of the series: Inhibition of Pseudomonas aeruginosa IMPDH delta Bateman domain extracted form Escherichia coli BL21 (DE3)pDIA17 assessed as formation of NADH at 50 uM relative to control. In a few lines: as §4
For series [16], the target named is T1, Inosine-5'-monophosphate dehydrogenase (Pseudomonas aeruginosa (strain ATCC 15692 / DSM 22644 / CIP 104116 / JCM14847 / LMG 12228 / 1C / PRS 101 / PAO1)). Nature of the series: Non-competitive inhibition of Pseudomonas aeruginosa IMPDH in presence of 2 mM NAD+ by Michaelis-Menten equation. In a few lines: as §5
Series [17] in a line: Inhibition of Escherichia coli IMPDH delta Bateman domain extracted form Escherichia coli BL21 (DE3)pDIA17 assessed as formation of NADH. The following applies: read-out: I50. In outline: as §2

Calls of active or inactive are those of the source. The calls are words filed in the database; no cut-off is given here.

Chain of Inosine-5'-monophosphate dehydrogenase 2 (Homo sapiens) (P12268 2-514 limits assumed): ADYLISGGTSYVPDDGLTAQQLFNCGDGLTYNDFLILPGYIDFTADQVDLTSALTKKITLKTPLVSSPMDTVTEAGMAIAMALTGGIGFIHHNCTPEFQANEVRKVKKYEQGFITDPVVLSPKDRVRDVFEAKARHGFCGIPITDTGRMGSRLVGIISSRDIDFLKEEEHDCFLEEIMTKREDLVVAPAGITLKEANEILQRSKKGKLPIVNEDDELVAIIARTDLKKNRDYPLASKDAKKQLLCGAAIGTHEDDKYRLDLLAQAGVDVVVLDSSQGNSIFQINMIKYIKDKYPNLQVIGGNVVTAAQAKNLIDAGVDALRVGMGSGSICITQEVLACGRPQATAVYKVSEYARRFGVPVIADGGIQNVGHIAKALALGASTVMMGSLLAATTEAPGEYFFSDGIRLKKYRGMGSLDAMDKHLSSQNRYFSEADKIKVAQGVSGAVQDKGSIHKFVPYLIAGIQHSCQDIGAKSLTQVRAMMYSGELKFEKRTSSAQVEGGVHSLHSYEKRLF

As for `CC(C)(NC(=O)NCc1ccccc1)c1cccc(-c2ccccc2)c1`, the inhibition in series [1] was 16%.

As to `CC(C)(NC(=O)Nc1ccc(Cl)c([N+](=O)[O-])c1)c1cccc(-c2cccnc2F)c1`, the inhibition in series [1] was determined as 98%. For the same molecule, the IC50 in series [2] turned out to be 240 nM.

Consider `CCOC(=O)n1cc(-c2cccc(C(C)(C)NC(=O)Nc3ccc(Cl)c([N+](=O)[O-])c3)c2)cn1`, for which the inhibition in [1] was 87%. The IC50 in series [2] was determined as 420 nM.

With `CC(C)(NC(=O)Nc1ccc(Cl)c([N+](=O)[O-])c1)c1cccc(-c2cc[nH]n2)c1`, the inhibition in series [1] turned out to be 99%; in series [6], 92%; in [10], 88%; in series [13], 94%; in series [15], 98%. The inhibition at 32 µg/mL in series [3] turned out to be 79.3%. Moreover, the IC50 was 160 nM in [4], 110 nM in series [2] and 4950 nM in series [17]. In addition, the inhibition result in series [5] and in [7] was “inactive” in each case. For the same molecule, the Activity entry in series [8] and in series [14] was “Non-toxic” throughout. The remaining at 2 h in [9] and in [11] was above 95% in each case. Besides, the inhibition result in series [12] and in [16] was “Active” in each case.

With `CC(C)(NC(=O)Nc1ccc(Cl)c([N+](=O)[O-])c1)c1cccc(-c2ccco2)c1`, the inhibition in series [1] stood at 99%. Also, the IC50 in series [2] stood at 260 nM.

With `CC(C)(NC(=O)Nc1ccc(Cl)c([N+](=O)[O-])c1)c1cccc(-c2cn[nH]c2)c1`, the inhibition is 97% in series [1]; 89% in [6]; 84% in series [10]; 93% in series [13]; 99% in series [15]. Besides, in [3], the inhibition at 32 µg/mL amounted to 61.7%. For the same molecule, the IC50 was determined as 170 nM in series [4], 130 nM in series [2] and 5510 nM in [17]. Moreover, the inhibition result in series [5] and in [7] was “inactive” throughout. Besides, the Activity result in [8] and in series [14] was “Non-toxic” in each case. Moreover, the remaining at 2 h in series [9] and in series [11] was above 95% in each case. Further, the inhibition result in [12] and in [16] was “Active” each time.

For the molecule `CC(C)(NC(=O)Nc1ccc(Cl)c([N+](=O)[O-])c1)c1cccc(-c2cn(C(c3ccccc3)(c3ccccc3)c3ccccc3)cn2)c1`, in [1], the inhibition is 35%.

For `CC(C)(NC(=O)NCc1ccccc1)c1cccc(-c2cccs2)c1`, the inhibition in series [1] is 15%.

Consider `CC(C)(NC(=O)Nc1ccc(Cl)c([N+](=O)[O-])c1)c1cccc(-c2nccn2Cc2ccccc2)c1`, for which, in series [1], the inhibition was 63%.

Turning to `CC(C)(NC(=O)Nc1ccc(Cl)c([N+](=O)[O-])c1)c1cccc(-c2cccs2)c1`, in series [1], the inhibition was found to be 96%. In [2], the IC50 amounted to 140 nM.

`CC(C)(NC(=O)NCc1ccccc1)c1cccc(-c2cn[nH]c2)c1`: the inhibition in series [1] is 29%.

In the case of `CC(C)(NC(=O)NCc1ccccc1)c1cccc(-c2cc[nH]n2)c1`, the inhibition in series [1] was found to be 59%.

On to `CC(C)(NC(=O)Nc1ccc(Cl)c([N+](=O)[O-])c1)c1cccc(-c2nccs2)c1`, for which, in [1], the inhibition amounted to 97%. Besides, the IC50 in series [2] is 110 nM.

As for `CCOc1ncccc1-c1cccc(C(C)(C)NC(=O)Nc2ccc(Cl)c([N+](=O)[O-])c2)c1`, the inhibition in series [1] came to 95%. Besides, the IC50 in series [2] worked out at 590 nM.

Regarding `CCOC(=O)n1ccc(-c2cccc(C(C)(C)NC(=O)Nc3ccc(Cl)c([N+](=O)[O-])c3)c2)n1`, the inhibition in series [1] was determined as 98%. Also, in series [2], the IC50 turned out to be 160 nM.

With `CC(C)(NC(=O)NCc1ccccc1)c1cccc(-c2ccco2)c1`, the figures for the inhibition in series [1], in series [10] and in series [15] were 10%, 1% and 6%, respectively. Also, the inhibition at 32 µg/mL in series [3] was found to be 0.49%. For the same molecule, in series [7], the inhibition entry is “inactive”.
